Values after ≈ are worked out from the molar mass of the structure shown.
What was measured:
[1] = Selectivity index, ratio of GI50 for human HCT116 cells to MIC90 for Mycobacterium tuberculosis H37Ra ATCC 25177 active stage; assay type: toxicity, cell-based, HCT-116; conditions: read-out: Selectivity Index
How it was run: (§1)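 Cytotoxicity was measured on human MCF-7, HCT116 and THP-1 cells by MTT assay, with paclitaxel as reference. GI50 is the concentration inhibiting 50% of cell growth. The selectivity index is GI50 for the given cell line divided by MIC90 for the given mycobacterial strain and stage.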

[2] = tested on: Bacillus subtilis; assay: Growth inhibition of Bacillus subtilis at 3 ug/ml; assay type: functional; conditions: read-out: GI
How it was run: (§2)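 Screened against Gram-negative E. coli and P. aeruginosa and Gram-positive S. aureus and B. subtilis. Compound was tested at 3 µg/ml, and the read-out is percent growth inhibition.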

[3] = Antitubercular activity against Mycobacterium bovis BCG ATCC 35743 dormant stage measured on day 12 by nitrate reductase based two-fold dilution assay; assay type: functional, Mycobacterium bovis BCG str. ATCC 35743; conditions: Mycobacterium tuberculosis variant bovis BCG, ATCC 35743, 288 h
[4] = Antitubercular activity against Mycobacterium tuberculosis H37Ra ATCC 25177 dormant stage infected in human THP1 cells measured on day 12 by nitrate reductase assay; assay type: functional, THP-1; conditions: ATCC 25177, 288 h
[5] = Selectivity index, ratio of GI50 for human THP1 cells to MIC90 for Mycobacterium tuberculosis H37Ra ATCC 25177 active stage; assay type: toxicity, cell-based, THP-1; conditions: read-out: Selectivity Index; how it was run: as §1
[6] = tested on: Staphylococcus aureus; assay: Growth inhibition of Staphylococcus aureus at 30 ug/ml; assay type: functional; conditions: read-out: GI
[7] = tested on: Escherichia coli; assay: Growth inhibition of Escherichia coli at 10 ug/ml; assay type: functional; conditions: read-out: GI
[8] = tested on: Pseudomonas aeruginosa; assay: Growth inhibition of Pseudomonas aeruginosa at 3 ug/ml; assay type: functional; conditions: read-out: GI; how it was run: as §2
[9] = tested on: Bacillus subtilis; assay: Growth inhibition of Bacillus subtilis at 30 ug/ml; assay type: functional; conditions: read-out: GI
[10] = tested on: Bacillus subtilis; assay: Growth inhibition of Bacillus subtilis at 10 ug/ml; assay type: functional; conditions: read-out: GI
[11] = tested on: Pseudomonas aeruginosa; assay: Growth inhibition of Pseudomonas aeruginosa at 30 ug/ml; assay type: functional; conditions: read-out: GI
[12] = Cytotoxicity against human THP1 cells by MTT assay; assay type: toxicity, cell-based, THP-1; conditions: for GI50: THP1 cells; for GI90: thp-1
[13] = tested on: Staphylococcus aureus; assay: Growth inhibition of Staphylococcus aureus at 3 ug/ml; assay type: functional; conditions: read-out: GI; how it was run: as §2
[14] = Selectivity index, ratio of GI50 for human MCF7 cells to MIC90 for Mycobacterium tuberculosis H37Ra ATCC 25177 dormant stage; assay type: toxicity, cell-based; conditions: read-out: Selectivity Index
How it was run: (§3)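 Cytotoxicity was measured on human MCF-7, HCT116 and THP-1 cells by MTT assay, with paclitaxel as reference. The selectivity index is GI50 for the given cell line divided by MIC90 for the given mycobacterial strain and stage.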

[15] = tested on: Escherichia coli; assay: Growth inhibition of Escherichia coli at 30 ug/ml; assay type: functional; conditions: read-out: GI
[16] = tested on: Escherichia coli; assay: Growth inhibition of Escherichia coli at 3 ug/ml; assay type: functional; conditions: read-out: GI; how it was run: as §2
[17] = Selectivity index, ratio of GI50 for human THP1 cells to MIC90 for Mycobacterium bovis BCG ATCC 35743 active stage; assay type: toxicity, cell-based, THP-1; conditions: read-out: Selectivity Index; how it was run: as §1
[18] = Antitubercular activity against Mycobacterium tuberculosis H37Ra ATCC 25177 dormant stage measured on day 12 by XTT reduction menadione based two-fold dilution assay; assay type: functional; conditions: ATCC 25177, 288 h
How it was run: (§4)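 M. tuberculosis H37Ra ATCC 25177 was exposed to 0.7–100 μg/mL in two-fold steps (0.7, 1.5, 3.1 … 100). Active stage was read after 8 days and dormant stage after 12 days of incubation. Inhibition was read by XTT reduction menadione assay (XRMA), absorbance 470 nm. MIC90 is the concentration giving ≥90% inhibition (µg/mL).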

[19] = Antitubercular activity against Mycobacterium tuberculosis H37Ra ATCC 25177 active stage measured on day 8 by XTT reduction menadione based two-fold dilution assay; assay type: functional; conditions: ATCC 25177, 192 h; how it was run: as §4
[20] = Cytotoxicity against human HCT116 cells by MTT assay; assay type: toxicity, cell-based, HCT-116; conditions: for GI50: HCT116 cells; for GI90: hct-116
[21] = Selectivity index, ratio of GI50 for human HCT116 cells to MIC90 for Mycobacterium bovis BCG ATCC 35743 dormant stage; assay type: toxicity, cell-based, HCT-116; conditions: read-out: Selectivity Index; how it was run: as §3
[22] = Selectivity index, ratio of GI50 for human MCF7 cells to MIC90 for Mycobacterium bovis BCG ATCC 35743 dormant stage; assay type: toxicity, cell-based; conditions: read-out: Selectivity Index; how it was run: as §3
[23] = Antitubercular activity against Mycobacterium tuberculosis H37Ra ATCC 25177 active stage infected in human THP1 cells measured on day 8 by nitrate reductase assay; assay type: functional, THP-1; conditions: ATCC 25177, 192 h
[24] = Cytotoxicity against human MCF7 cells by MTT assay; assay type: toxicity, cell-based; conditions: for GI50: MCF7 cells; for GI90: mcf7
[25] = tested on: Pseudomonas aeruginosa; assay: Growth inhibition of Pseudomonas aeruginosa at 10 ug/ml; assay type: functional; conditions: read-out: GI
[26] = Selectivity index, ratio of GI50 for human HCT116 cells to MIC90 for Mycobacterium bovis BCG ATCC 35743 active stage; assay type: toxicity, cell-based, HCT-116; conditions: read-out: Selectivity Index; how it was run: as §1
[27] = Antitubercular activity against Mycobacterium bovis BCG ATCC 35743 active stage measured on day 8 by nitrate reductase based two-fold dilution assay; assay type: functional, Mycobacterium bovis BCG str. ATCC 35743; conditions: Mycobacterium tuberculosis variant bovis BCG, ATCC 35743, 192 h
[28] = Selectivity index, ratio of GI50 for human MCF7 cells to MIC90 for Mycobacterium tuberculosis H37Ra ATCC 25177 active stage; assay type: toxicity, cell-based; conditions: read-out: Selectivity Index; how it was run: as §1
[29] = tested on: Staphylococcus aureus; assay: Growth inhibition of Staphylococcus aureus at 10 ug/ml; assay type: functional; conditions: read-out: GI
[30] = Selectivity index, ratio of GI50 for human THP1 cells to MIC90 for Mycobacterium tuberculosis H37Ra ATCC 25177 dormant stage; assay type: toxicity, cell-based, THP-1; conditions: read-out: Selectivity Index; how it was run: as §3
[31] = Selectivity index, ratio of GI50 for human MCF7 cells to MIC90 for Mycobacterium bovis BCG ATCC 35743 active stage; assay type: toxicity, cell-based; conditions: read-out: Selectivity Index; how it was run: as §1
[32] = Selectivity index, ratio of GI50 for human THP1 cells to MIC90 for Mycobacterium bovis BCG ATCC 35743 dormant stage; assay type: toxicity, cell-based, THP-1; conditions: read-out: Selectivity Index; how it was run: as §3
[33] = Selectivity index, ratio of GI50 for human HCT116 cells to MIC90 for Mycobacterium tuberculosis H37Ra ATCC 25177 dormant stage; assay type: toxicity, cell-based, HCT-116; conditions: read-out: Selectivity Index; how it was run: as §3

Structure (SMILES) | selectivity ratio [1] | inhibition of growth at 3 µg/mL [2] | IC50 [3] | MIC90 [3] | MIC90 [4] | selectivity ratio [5] | inhibition of growth at 30 µg/mL [6] | inhibition of growth at 10 µg/mL [7] | inhibition of growth at 3 µg/mL [8] | inhibition of growth at 30 µg/mL [9] | inhibition of growth at 10 µg/mL [10] | inhibition of growth at 30 µg/mL [11] | GI50 [12] | GI90 [12] | inhibition of growth at 3 µg/mL [13] | selectivity ratio [14] | inhibition of growth at 30 µg/mL [15] | inhibition of growth at 3 µg/mL [16] | selectivity ratio [17] | IC50 [18] | other results
C/C(=N\Nc1nc(-c2ccccc2)cs1)c1sc(-c2ccccc2)nc1C | 11 | 4.82% | 7.95 µg/mL (≈ 20.4 µM) | 18.7 µg/mL (≈ 47.9 µM) | 12 µg/mL (≈ 30.7 µM) | 11 | 77.2% | 56.6% | 10.2% | 75.5% | 50.1% | 78.2% | > 100 µg/mL | > 100 µg/mL | 11.6% | 8 | 78.5% | 17.5% | 5 | 0.98 µg/mL (≈ 2.51 µM) | MIC90 [18]: 12.8 µg/mL (≈ 32.7 µM); IC50 [19]: 0.17 µg/mL (≈ 0.435 µM); MIC90 [19]: 9.46 µg/mL (≈ 24.2 µM); GI50 [20]: > 100 µg/mL; GI90 [20]: > 100 µg/mL; selectivity ratio [21]: 5; selectivity ratio [22]: 5; MIC90 [23]: 15.6 µg/mL (≈ 39.9 µM); GI50 [24]: > 100 µg/mL; GI90 [24]: > 100 µg/mL; inhibition of growth at 10 µg/mL [25]: 53.8%; selectivity ratio [26]: 5; IC50 [27]: 8.75 µg/mL (≈ 22.4 µM); MIC90 [27]: 21.2 µg/mL (≈ 54.3 µM); selectivity ratio [28]: 11; inhibition of growth at 10 µg/mL [29]: 53.6%; selectivity ratio [30]: 8; selectivity ratio [31]: 5; selectivity ratio [32]: 5; selectivity ratio [33]: 8
C/C(=N\Nc1nc(-c2ccc(C)cc2)cs1)c1sc(C)nc1C | 1 | 76.9% | 9.67 µg/mL (≈ 28.2 µM) | 83.2 µg/mL (≈ 243 µM) | 82.8 µg/mL (≈ 242 µM) | 1 | 72% | 83.3% | 79.6% | 69.9% | 81% | 72.8% | > 100 µg/mL | > 100 µg/mL | 78.6% | 2 | 73.7% | 79.8% | 1 | 8.35 µg/mL (≈ 24.4 µM) | MIC90 [18]: 65.8 µg/mL (≈ 192 µM); IC50 [19]: 11.1 µg/mL (≈ 32.3 µM); MIC90 [19]: > 100 µg/mL; GI50 [20]: > 100 µg/mL; GI90 [20]: > 100 µg/mL; selectivity ratio [21]: 10; selectivity ratio [22]: 10; MIC90 [23]: 74.3 µg/mL (≈ 217 µM); GI50 [24]: > 100 µg/mL; GI90 [24]: > 100 µg/mL; inhibition of growth at 10 µg/mL [25]: 83.5%; selectivity ratio [26]: 1; IC50 [27]: 17.9 µg/mL (≈ 52.4 µM); MIC90 [27]: 54.8 µg/mL (≈ 160 µM); selectivity ratio [28]: 1; inhibition of growth at 10 µg/mL [29]: 82.4%; selectivity ratio [30]: 2; selectivity ratio [31]: 1; selectivity ratio [32]: 10; selectivity ratio [33]: 2
COc1ccc(-c2csc(N/N=C(\C)c3sc(C)nc3C)n2)cc1 | 1 | 70.7% | 8.41 µg/mL (≈ 23.5 µM) | 24 µg/mL (≈ 67.1 µM) | 46.2 µg/mL (≈ 129 µM) | 1 | 67.2% | 74.3% | 73.6% | 64.7% | 70.6% | 67.8% | > 100 µg/mL | > 100 µg/mL | 72.8% | 5 | 69.2% | 74.4% | 1 | 1.24 µg/mL (≈ 3.46 µM) | MIC90 [18]: 20.5 µg/mL (≈ 57.2 µM); IC50 [19]: 0.88 µg/mL (≈ 2.45 µM); MIC90 [19]: 74.1 µg/mL (≈ 207 µM); GI50 [20]: > 100 µg/mL; GI90 [20]: > 100 µg/mL; selectivity ratio [21]: 12; selectivity ratio [22]: 12; MIC90 [23]: 48.2 µg/mL (≈ 135 µM); GI50 [24]: > 100 µg/mL; GI90 [24]: > 100 µg/mL; inhibition of growth at 10 µg/mL [25]: 73.5%; selectivity ratio [26]: 1; IC50 [27]: 7.37 µg/mL (≈ 20.6 µM); MIC90 [27]: 67.3 µg/mL (≈ 188 µM); selectivity ratio [28]: 1; inhibition of growth at 10 µg/mL [29]: 72.7%; selectivity ratio [30]: 5; selectivity ratio [31]: 1; selectivity ratio [32]: 12; selectivity ratio [33]: 5

Reference: ChEMBL document CHEMBL3872252, “New bithiazolyl hydrazones: Novel synthesis, characterization and antitubercular evaluation” (Bioorg Med Chem Lett, 2017)
